Assay results published in ChEMBL document CHEMBL1154874, “6-Substituted 2-(N-trifluoroacetylamino)imidazopyridines induce cell cycle arrest and apoptosis in SK-LU-1 human cancer cell line” (Eur J Med Chem, 2010).
Activity calls are given as the source filed them. The calls are words filed in the database; no cut-off is given here.

How the values were obtained:
HCT-15 [1] = assay: Cytotoxicity against human HCT15 cells assessed as cell growth inhibition at 50 uM after 48 hrs by SRB assay; format: functional; settings: for inhibition of growth at 50 µM: HCT-15, 48 h, read-out: GI
Method in brief: (§1)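 Cells in RPMI-1640/10% FBS/2 mM L-glutamine at 37 °C, 5% CO₂, seeded at 5000 cells/well and treated 24 h later for 48 h. Growth read by SRB (TCA fixation, 0.4% SRB, Tris solubilization, OD 515 nm).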

K562 [2] = assay: Cytotoxicity against human K562 cells assessed as cell growth inhibition at 50 uM after 48 hrs by SRB assay; format: functional; settings: K562, 48 h, read-out: GI; method in brief: as §1
PC-3 [3] = assay: Cytotoxicity against human PC3 cells assessed as cell growth inhibition at 50 uM after 48 hrs by SRB assay; format: functional; settings: PC-3, 48 h, read-out: GI; method in brief: as §1
PC-3 [4] = assay: Cytotoxicity against human PC3 cells after 48 hrs by SRB assay; format: functional, cell-based; settings: PC-3, 48 h
Method in brief: (§2)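 Compounds dissolved in DMSO. Cells grown in RPMI-1640 with 10% FBS and 2 mM L-glutamine at 37 °C under 5% CO₂. Seeded from 70% confluent flasks at 5000 cells/well, treated 24 h after seeding for 48 h. Fixed in situ with cold 50% TCA for 1 h at 4 °C, stained with 0.4% SRB, dye solubilized in 10 mM unbuffered Tris base, OD read at 515 nm.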

U-251 [5] = assay: Cytotoxicity against human U251 cells after 48 hrs by SRB assay; format: functional, cell-based; settings: U-251, 48 h; method in brief: as §2
SK-LU-1 [6] = assay: Cell cycle arrest in human SK-LU-1 cells assessed as accumulation at S phase at 2 times IC50 concentration after 24 hrs using propidium iodide staining by flow cytometry relative to control; format: functional
Method in brief: (§3)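 Log-phase cells seeded in RPMI-1640 + 10% FBS at 1×10⁶ per 10 cm dish, attached 24 h at 37 °C, then exposed to compound (DMSO solvent control) for 24 h. Harvested with PBS-EDTA, washed, fixed in ice-cold 70% ethanol at −20 °C for 24–48 h, stained with propidium iodide and analysed by FACScan flow cytometry. Three independent experiments, mean ± SD; P < 0.05 versus DMSO.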

MCF7 [7] = assay: Cytotoxicity against human MCF7 cells assessed as cell growth inhibition at 50 uM after 48 hrs by SRB assay; format: functional; settings: MCF7, 48 h, read-out: GI; method in brief: as §1
U-251 [8] = assay: Cytotoxicity against human U251 cells assessed as cell growth inhibition at 50 uM after 48 hrs by SRB assay; format: functional; settings: U-251, 48 h, read-out: GI; method in brief: as §1
SK-LU-1 [9] = assay: Cell cycle arrest in human SK-LU-1 cells assessed as accumulation at G2/M phase at 2 times IC50 concentration after 24 hrs using propidium iodide staining by flow cytometry relative to control; format: functional; method in brief: as §3
MCF7 [10] = assay: Cell cycle arrest in human MCF7 cells assessed as accumulation at S phase at 2 times IC50 concentration after 24 hrs using propidium iodide staining by flow cytometry relative to control; format: functional; method in brief: as §3
SK-LU-1 [11] = assay: Cytotoxicity against human SK-LU-1 cells after 48 hrs by SRB assay; format: functional, cell-based; settings: SK-LU-1, 48 h; method in brief: as §2
K562 [12] = assay: Cytotoxicity against human K562 cells after 48 hrs by SRB assay; format: functional, cell-based; settings: K562, 48 h; method in brief: as §2
HCT-15 [13] = assay: Cytotoxicity against human HCT15 cells after 48 hrs by SRB assay; format: functional, cell-based; settings: HCT-15, 48 h; method in brief: as §2
MCF7 [14] = assay: Cytotoxicity against human MCF7 cells after 48 hrs by SRB assay; format: functional, cell-based; settings: MCF7, 48 h; method in brief: as §2
SK-LU-1 [15] = assay: Cytotoxicity against human SK-LU-1 cells assessed as cell growth inhibition at 50 uM after 48 hrs by SRB assay; format: functional; settings: SK-LU-1, 48 h, read-out: GI; method in brief: as §1
MCF7 [16] = assay: Cell cycle arrest in human MCF7 cells assessed as accumulation at G0/G1 phase at 2 times IC50 concentration after 24 hrs using propidium iodide staining by flow cytometry relative to control; format: functional; method in brief: as §3
MCF7 [17] = assay: Cell cycle arrest in human MCF7 cells assessed as accumulation at G2/M phase at 2 times IC50 concentration after 24 hrs using propidium iodide staining by flow cytometry relative to control; format: functional; method in brief: as §3
SK-LU-1 [18] = assay: Cell cycle arrest in human SK-LU-1 cells assessed as accumulation at G0/G1 phase at 2 times IC50 concentration after 24 hrs using propidium iodide staining by flow cytometry relative to control; format: functional; method in brief: as §3
SK-LU-1 [19] = assay: Induction of apoptosis in human SK-LU-1 cells assessed as early apoptotic cells at 2 times IC50 concentration after 48 hrs using annexin V-propidium iodide staining by flow cytometry; format: functional, cell-based
Method in brief: (§4)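 SK-LU-1 cells treated 48 h with compounds at 2×IC50 or with DMSO as control. Labelled with FITC-annexin V and propidium iodide in binding buffer and analysed on a FACScan flow cytometer. Annexin V-only cells were scored as early apoptotic and annexin V/PI double-stained cells as late apoptotic. Values are means of three independent experiments.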

SK-LU-1 [20] = assay: Induction of apoptosis in human SK-LU-1 cells assessed as late apoptotic cells at 2 times IC50 concentration after 48 hrs using annexin V-propidium iodide staining by flow cytometry; format: functional, cell-based; method in brief: as §4
SK-LU-1 [21] = assay: Induction of apoptosis in human SK-LU-1 cells assessed as appearance of phosphatidylserine residues at 2 times IC50 concentration after 48 hrs by flow cytometry; format: functional; method in brief: as §4

Cn1cnc2c(NCc3ccccc3)nc(NCCO)nc21 [OLOMOUCINE]
inhibition of growth at 50 µM (HCT-15 [1]): 28.9%
inhibition of growth at 50 µM (K562 [2]): 19.8%
inhibition of growth at 50 µM (PC-3 [3]): 22.7%
IC50 (PC-3 [4]): 81 µM
IC50 (U-251 [5]): 81.5 µM
Activity (SK-LU-1 [6]): 19.7%
inhibition of growth at 50 µM (MCF7 [7]): 37.6%
inhibition of growth at 50 µM (U-251 [8]): 32%
Activity (SK-LU-1 [9]): 31.8%
Activity (MCF7 [10]): 15%
IC50 (SK-LU-1 [11]): 68.1 µM
IC50 (K562 [12]): 89.3 µM
IC50 (HCT-15 [13]): 62.5 µM
IC50 (MCF7 [14]): 55.9 µM
inhibition of growth at 50 µM (SK-LU-1 [15]): 36.9%
Activity (MCF7 [16]): 60.6%
Activity (MCF7 [17]): 23.2%
Activity (SK-LU-1 [18]): 44.2%

O=C(c1ccc2nc(NC(=O)C(F)(F)F)cn2c1)c1ccc(C(F)(F)F)cc1F
inhibition of growth at 50 µM (HCT-15 [1]): 100%
inhibition of growth at 50 µM (K562 [2]): 90.2%
inhibition of growth at 50 µM (PC-3 [3]): 92.6%
IC50 (PC-3 [4]): 28 µM
IC50 (U-251 [5]): 52.3 µM
inhibition of growth at 50 µM (MCF7 [7]): 97.2%
inhibition of growth at 50 µM (U-251 [8]): 80.1%
IC50 (SK-LU-1 [11]): 35.1 µM
IC50 (K562 [12]): 56.6 µM
IC50 (HCT-15 [13]): 25 µM
IC50 (MCF7 [14]): 24.9 µM
inhibition of growth at 50 µM (SK-LU-1 [15]): 100%

O=C(c1ccc2nc(NC(=O)C(F)(F)F)cn2c1)c1cc(C(F)(F)F)ccc1F
inhibition of growth at 50 µM (HCT-15 [1]): 91.7%
inhibition of growth at 50 µM (K562 [2]): 88%
inhibition of growth at 50 µM (PC-3 [3]): 61.5%
inhibition of growth at 50 µM (MCF7 [7]): 65.1%
inhibition of growth at 50 µM (U-251 [8]): 59.3%
inhibition of growth at 50 µM (SK-LU-1 [15]): 70.5%

Cn1cc(C(=O)c2ccc3nc(NC(=O)C(F)(F)F)cn3c2)c2ccccc21
inhibition of growth at 50 µM (HCT-15 [1]): 78%
inhibition of growth at 50 µM (K562 [2]): 95.5%
inhibition of growth at 50 µM (PC-3 [3]): 63.7%
IC50 (U-251 [5]): 27.8 µM
Activity (SK-LU-1 [6]): 14.7%
inhibition of growth at 50 µM (MCF7 [7]): 80.4%
inhibition of growth at 50 µM (U-251 [8]): 92.7%
Activity (SK-LU-1 [9]): 47.5%
Activity (SK-LU-1 [19]): Active
Activity (MCF7 [10]): 6.3%
IC50 (SK-LU-1 [11]): 24.8 µM
IC50 (K562 [12]): 54.6 µM
Activity (SK-LU-1 [20]): Active
IC50 (HCT-15 [13]): 65.1 µM
IC50 (MCF7 [14]): 44.3 µM
inhibition of growth at 50 µM (SK-LU-1 [15]): 69.2%
Activity (MCF7 [16]): 70.6%
Activity (MCF7 [17]): 20.2%
Activity (SK-LU-1 [21]): 24.1%
Activity (SK-LU-1 [18]): 32.9%

O=C(c1ccc2nc(NC(=O)C(F)(F)F)cn2c1)c1ncc[nH]1
inhibition of growth at 50 µM (HCT-15 [1]): 47.8%
inhibition of growth at 50 µM (K562 [2]): 88.3%
inhibition of growth at 50 µM (PC-3 [3]): 58.1%
IC50 (PC-3 [4]): 52.3 µM
IC50 (U-251 [5]): 37.7 µM
inhibition of growth at 50 µM (MCF7 [7]): 60.7%
inhibition of growth at 50 µM (U-251 [8]): 80.2%
IC50 (SK-LU-1 [11]): 25.1 µM
IC50 (K562 [12]): 51.5 µM
IC50 (HCT-15 [13]): 56.8 µM
IC50 (MCF7 [14]): 42.4 µM
inhibition of growth at 50 µM (SK-LU-1 [15]): 97.5%

O=C(c1ccc(C(F)(F)F)c(F)c1)c1ccc2nc(NC(=O)C(F)(F)F)cn2c1
inhibition of growth at 50 µM (HCT-15 [1]): 59.2%
inhibition of growth at 50 µM (K562 [2]): 50.1%
inhibition of growth at 50 µM (PC-3 [3]): 32.6%
IC50 (U-251 [5]): 84.2 µM
inhibition of growth at 50 µM (MCF7 [7]): 56.5%
inhibition of growth at 50 µM (U-251 [8]): 38.4%
IC50 (SK-LU-1 [11]): 57.1 µM
IC50 (K562 [12]): 83.2 µM
IC50 (HCT-15 [13]): 57.1 µM
IC50 (MCF7 [14]): 50.8 µM
inhibition of growth at 50 µM (SK-LU-1 [15]): 48.3%

Cn1ccnc1C(=O)c1ccc2nc(NC(=O)C(F)(F)F)cn2c1
growth inhibition (GI) (HCT-15 [1]): inactive
inhibition of growth at 50 µM (K562 [2]): 45.3%
inhibition of growth at 50 µM (PC-3 [3]): 6.1%
inhibition of growth at 50 µM (MCF7 [7]): 30.8%
inhibition of growth at 50 µM (U-251 [8]): 11.9%
inhibition of growth at 50 µM (SK-LU-1 [15]): 29.2%

Cc1ccc(F)c(C(=O)c2ccc3nc(NC(=O)C(F)(F)F)cn3c2)c1
inhibition of growth at 50 µM (HCT-15 [1]): 91.2%
inhibition of growth at 50 µM (K562 [2]): 92.6%
inhibition of growth at 50 µM (PC-3 [3]): 59.2%
IC50 (PC-3 [4]): 36.3 µM
IC50 (U-251 [5]): 51.9 µM
Activity (SK-LU-1 [6]): 21.2%
inhibition of growth at 50 µM (MCF7 [7]): 66.3%
inhibition of growth at 50 µM (U-251 [8]): 61.5%
Activity (SK-LU-1 [19]): Active
Activity (MCF7 [10]): 7.1%
IC50 (SK-LU-1 [11]): 11.2 µM
IC50 (K562 [12]): 10.9 µM
Activity (SK-LU-1 [20]): Active
IC50 (HCT-15 [13]): 10.5 µM
IC50 (MCF7 [14]): 10.7 µM
inhibition of growth at 50 µM (SK-LU-1 [15]): 71.7%
Activity (MCF7 [16]): 74%
Activity (MCF7 [17]): 13.4%
Activity (SK-LU-1 [21]): 20%
Activity (SK-LU-1 [18]): 10.4%

O=C(Nc1cn2cc(I)ccc2n1)C(F)(F)F
inhibition of growth at 50 µM (HCT-15 [1]): 56.3%
inhibition of growth at 50 µM (K562 [2]): 33.1%
inhibition of growth at 50 µM (PC-3 [3]): 50.9%
inhibition of growth at 50 µM (MCF7 [7]): 36.7%
inhibition of growth at 50 µM (U-251 [8]): 20.8%
inhibition of growth at 50 µM (SK-LU-1 [15]): 25.6%

Cc1ccc(C(=O)c2ccc3nc(NC(=O)C(F)(F)F)cn3c2)cc1F
inhibition of growth at 50 µM (HCT-15 [1]): 65.5%
inhibition of growth at 50 µM (K562 [2]): 52.2%
inhibition of growth at 50 µM (PC-3 [3]): 30.7%
Activity (SK-LU-1 [6]): 16.2%
inhibition of growth at 50 µM (MCF7 [7]): 57.3%
inhibition of growth at 50 µM (U-251 [8]): 37.9%
Activity (SK-LU-1 [9]): 60.6%
Activity (MCF7 [10]): 14.5%
inhibition of growth at 50 µM (SK-LU-1 [15]): 81.5%
Activity (MCF7 [16]): 63.5%
Activity (MCF7 [17]): 18.1%
Activity (SK-LU-1 [21]): 39.5%
Activity (SK-LU-1 [18]): 22.6%
